Measured values as given in ChEMBL document CHEMBL2086296, “Synthesis of novel quinoline-2-one based chalcones of potential anti-tumor activity” (Eur J Med Chem, 2012).

Experiments:
HOP-62 = assay: Cytotoxicity against human HOP62 cells after 24 hrs by SRB assay; format: functional; settings: HOP-62, 24 h
Method in brief: (§1)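 NCI 60-line screen. Cells in RPMI 1640 with 5% FBS and 2 mM L-glutamine, seeded at 5,000–40,000 cells/well by doubling time, then incubated 24 h at 37 °C, 5% CO2 before dosing. Time-zero plates fixed with TCA at drug addition. DMSO stocks diluted in medium with gentamicin to five concentrations, […]. Protein read by SRB staining. GI50, TGI and LC50 derived relative to control and time-zero.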

NCI-H226 [1] = assay: (§2) Cytotoxicity against human NCI-H226 cells after 24 hrs by SRB assay; format: functional; settings: NCI-H226, 24 h; method in brief: as §1
NCI-H522 = assay: Cytotoxicity against human NCI-H522 cells after 24 hrs by SRB assay; format: functional; settings: NCI-H522, 24 h; method in brief: as §1
NCI-H322M [2] = assay: (§3) Cytotoxicity against human NCI-H322M cells after 24 hrs by SRB assay; format: functional; method in brief: as §1
A549 = assay: Cytotoxicity against human A549 cells after 24 hrs by SRB assay; format: functional; settings: A549, 24 h; method in brief: as §1
COLO 205 [3] = assay: (§4) Cytotoxicity against human COLO205 cells after 24 hrs by SRB assay; format: functional; settings: COLO 205, 24 h; method in brief: as §1
HCT-15 [4] = assay: (§5) Cytotoxicity against human HCT15 cells after 24 hrs by SRB assay; format: functional; settings: HCT-15, 24 h; method in brief: as §1
HCC 2998 = assay: Cytotoxicity against human HCC2998 cells after 24 hrs by SRB assay; format: functional; settings: HCC 2998, 24 h; method in brief: as §1
Malme-3M [5] = assay: (§6) Cytotoxicity against human MALME-3M cells after 24 hrs by SRB assay; format: functional; method in brief: as §1
SK-MEL-28 [6] = assay: (§7) Cytotoxicity against human SK-MEL-28 cells after 24 hrs by SRB assay; format: functional; settings: SK-MEL-28, 24 h; method in brief: as §1
CAKI-1 = assay: Cytotoxicity against human CAKI-1 cells after 24 hrs by SRB assay; format: functional; settings: CAKI-1, 24 h; method in brief: as §1
TK-10 [7] = assay: (§8) Cytotoxicity against human TK10 cells after 24 hrs by SRB assay; format: functional; settings: TK-10, 24 h
Method in brief: (§9)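 NCI 60-cell screen. Cells are grown in RPMI 1640 with 5% FBS and 2 mM L-glutamine and seeded at 5,000–40,000 cells/well according to doubling time. They are preincubated 24 h at 37 °C in 5% CO2, and Tz plates are TCA-fixed at drug addition. Drug stock is in DMSO, diluted in medium with gentamicin, and tested at five concentrations (100, 10, 1.0, 0.1, […]). Protein is read by SRB staining. GI50, TGI and LC50 are derived relative to time-zero and control wells.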

UO-31 [8] = assay: (§10) Cytotoxicity against human UO31 cells after 24 hrs by SRB assay; format: functional; settings: UO-31, 24 h; method in brief: as §9
786-0 = assay: Cytotoxicity against human 786-0 cells after 24 hrs by SRB assay; format: functional; settings: 786-0, 24 h; method in brief: as §1
DU-145 = assay: Cytotoxicity against human DU145 cells after 24 hrs by SRB assay; format: functional; settings: DU-145, 24 h; method in brief: as §1
MCF7 = assay: Cytotoxicity against human MCF7 cells after 24 hrs by SRB assay; format: functional; settings: MCF7, 24 h; method in brief: as §1
T47D = assay: Cytotoxicity against human T47D cells after 24 hrs by SRB assay; format: functional; method in brief: as §9
RPMI-8226 = assay: Cytotoxicity against human RPMI8226 cells after 24 hrs by SRB assay; format: cell-based; settings: rpmi-8226, 24 h
Method in brief: (§11)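 NCI 60-cell screen. Cells grown in RPMI 1640 with 5% FBS and 2 mM L-glutamine, seeded at 5,000–40,000 cells/well, preincubated 24 h at 37 °C in 5% CO2. Drug stock in DMSO, diluted in medium with gentamicin; five final concentrations, 100, 10, 1.0, 0.1 and […]. Time-zero plates were TCA-fixed. Protein read by SRB staining; GI50, TGI and LC50 taken relative to time-zero.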

NCI-H226 [9] = assay: as §2; format: cell-based; settings: nci-h226, 24 h; method in brief: as §11
NCI-H460 = assay: Cytotoxicity against human NCI-H460 cells after 24 hrs by SRB assay; format: cell-based; settings: nci-h460, 24 h; method in brief: as §11
NCI-H322M [10] = assay: as §3; format: cell-based; method in brief: as §11
COLO 205 [11] = assay: as §4; format: cell-based; settings: colo 205, 24 h; method in brief: as §11
HCT-15 [12] = assay: as §5; format: cell-based; settings: hct-15, 24 h; method in brief: as §11
KM12 = assay: Cytotoxicity against human KM12 cells after 24 hrs by SRB assay; format: cell-based; settings: km12, 24 h; method in brief: as §11
SF-295 = assay: Cytotoxicity against human SF295 cells after 24 hrs by SRB assay; format: cell-based; settings: sf-295, 24 h; method in brief: as §11
U-251 = assay: Cytotoxicity against human U251 cells after 24 hrs by SRB assay; format: cell-based; settings: u-251, 24 h
Method in brief: (§12)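 NCI 60-cell-line screen: cells grown in RPMI 1640 with 5% FBS and 2 mM L-glutamine, seeded at 5,000–40,000 cells/well by doubling time, and preincubated 24 h at 37 °C in 5% CO2. Time-zero plates were TCA-fixed. DMSO stocks were diluted in medium with gentamicin to five concentrations (100, 10, 1.0, 0.1, […]). Protein was read by SRB, and GI50, TGI and LC50 were derived against time-zero.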

SNB-19 = assay: Cytotoxicity against human SNB19 cells after 24 hrs by SRB assay; format: cell-based; settings: snb-19, 24 h; method in brief: as §12
Malme-3M [13] = assay: as §6; format: cell-based; method in brief: as §11
HL-60 = assay: Cytotoxicity against human HL60 cells after 24 hrs by SRB assay; format: functional; settings: HL-60, 24 h; method in brief: as §1
M14 = assay: Cytotoxicity against human M14 cells after 24 hrs by SRB assay; format: cell-based; settings: m14, 24 h; method in brief: as §11
SK-MEL-28 [14] = assay: as §7; format: cell-based; settings: sk-mel-28, 24 h; method in brief: as §11
NCI/ADR-RES = assay: Cytotoxicity against human NCI/ADR-RES cells after 24 hrs by SRB assay; format: cell-based; method in brief: as §11
OVCAR-8 = assay: Cytotoxicity against human OVCAR8 cells after 24 hrs by SRB assay; format: cell-based; settings: ovcar-8, 24 h; method in brief: as §11
OVCAR-5 = assay: Cytotoxicity against human OVCAR5 cells after 24 hrs by SRB assay; format: cell-based; settings: ovcar-5, 24 h; method in brief: as §11
SK-OV-3 = assay: Cytotoxicity against human SKOV3 cells after 24 hrs by SRB assay; format: cell-based; settings: sk-ov-3, 24 h; method in brief: as §12
TK-10 [15] = assay: as §8; format: cell-based; settings: tk-10, 24 h; method in brief: as §12
UO-31 [16] = assay: as §10; format: cell-based; settings: uo-31, 24 h; method in brief: as §12
MDA-MB-231 = assay: Cytotoxicity against human MDA-MB-231 cells after 24 hrs by SRB assay; format: cell-based; settings: mda-mb-231, 24 h; method in brief: as §11
BT-549 = assay: Cytotoxicity against human BT549 cells after 24 hrs by SRB assay; format: cell-based; settings: bt-549, 24 h; method in brief: as §11

## O=C(/C=C/c1cc2ccccc2[nH]c1=O)c1ccc(Cl)cc1
HOP-62
  GI50: 7.43 µM
  TGI: 44.2 µM
NCI-H226 [1]
  GI50: 11.6 µM
  TGI: 38.9 µM
NCI-H522
  GI50: 2.23 µM
  TGI: 6.58 µM
NCI-H322M [2]
  GI50: 13.4 µM
  TGI: 79 µM
A549
  GI50: 7.24 µM
  TGI: > 100 µM
COLO 205 [3]
  GI50: 10.1 µM
  TGI: 51.3 µM
HCT-15 [4]
  GI50: 3.18 µM
  TGI: 20.2 µM
HCC 2998
  GI50: 6.55 µM
  TGI: 22.3 µM
Malme-3M [5]
  GI50: 9.42 µM
  TGI: 35.3 µM
SK-MEL-28 [6]
  GI50: 17.7 µM
  TGI: 72.5 µM
CAKI-1
  GI50: 1.6 µM
  TGI: 3.3 µM
TK-10 [7]
  GI50: 5.05 µM
  TGI: 20.8 µM
UO-31 [8]
  GI50: 5.27 µM
  TGI: > 100 µM
786-0
  GI50: 13.8 µM
  TGI: > 100 µM
DU-145
  GI50: 4.08 µM
  TGI: 48.9 µM
MCF7
  GI50: 2.41 µM
  TGI: > 100 µM
T47D
  GI50: 7.31 µM
  TGI: > 100 µM
RPMI-8226
  LC50: > 100 µM
NCI-H226 [9]
  LC50: > 100 µM
NCI-H460
  LC50: > 100 µM
NCI-H322M [10]
  LC50: > 100 µM
COLO 205 [11]
  LC50: > 100 µM
HCT-15 [12]
  LC50: > 100 µM
KM12
  LC50: 98.9 µM
SF-295
  LC50: > 100 µM
U-251
  LC50: 39.7 µM
SNB-19
  LC50: > 100 µM
Malme-3M [13]
  LC50: > 100 µM
HL-60
  GI50: 2.47 µM
  TGI: > 100 µM
M14
  LC50: > 100 µM
SK-MEL-28 [14]
  LC50: > 100 µM
NCI/ADR-RES
  LC50: > 100 µM
OVCAR-8
  LC50: 88.4 µM
OVCAR-5
  LC50: > 100 µM
SK-OV-3
  LC50: > 100 µM
TK-10 [15]
  LC50: 75.8 µM
UO-31 [16]
  LC50: > 100 µM
MDA-MB-231
  LC50: > 100 µM
BT-549
  LC50: 97.6 µM
